From ChEMBL document CHEMBL2417469, “Synthesis of novel analogs of 2-pyrazoline obtained from [(7-chloroquinolin-4-yl)amino]chalcones and hydrazine as potential antitumor and antimalarial agents” (Eur J Med Chem, 2013)
Converted amounts (≈) assume the structure as drawn.

Assays:
T47D = assay: Cytotoxicity against human T47D cells after 48 hrs by SRB assay; format: functional
Method in brief: (§1)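 NCI 60-cell screen. Cells grew 24 h (37 °C, 5% CO2) before compound was added. Compounds were in DMSO and diluted in medium with gentamicin, then tested at five levels (100, 10, 1.0, 0.1, 0.01 µM) with 48 h continuous exposure. Adherent cells were fixed with TCA (10% final) and stained with 0.4% SRB, absorbance read at 515 nm. A time-zero plate was included. LC50 is the concentration giving 50% loss of protein relative to time zero.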

MCF7 = assay: Cytotoxicity against human MCF7 cells after 48 hrs by SRB assay; format: functional; conditions: MCF7, 48 h; for CC50: read-out: LC50 (the source's name)
Method in brief: (§2)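 NCI 60-cell-line screen. Cells preincubated 24 h at 37 °C, 5% CO2; time-zero plates TCA-fixed. Compounds dissolved in DMSO and tested at five concentrations (100, 10, 1.0, 0.1, 0.01 µM) for 48 h continuous exposure. Adherent cells fixed with cold TCA (10% final), then SRB stained; absorbance at 515 nm. GI50, TGI and LC50 calculated from growth relative to time-zero and untreated controls.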

SN12C = assay: Cytotoxicity against human SN12C cells after 48 hrs by SRB assay; format: functional; method in brief: as §2
ACHN = assay: Cytotoxicity against human ACHN cells after 48 hrs by SRB assay; format: functional; conditions: for CC50: read-out: LC50 (the source's name); method in brief: as §2
OVCAR-8 = assay: Cytotoxicity against human OVCAR8 cells after 48 hrs by SRB assay; format: functional; conditions: OVCAR-8, 48 h; method in brief: as §2
OVCAR-5 = assay: Cytotoxicity against human OVCAR5 cells after 48 hrs by SRB assay; format: functional; conditions: OVCAR-5, 48 h; method in brief: as §2
OVCAR-3 = assay: Cytotoxicity against human OVCAR3 cells after 48 hrs by SRB assay; format: functional; conditions: OVCAR-3, 48 h; method in brief: as §2
SK-MEL-5 = assay: Cytotoxicity against human SK-MEL-5 cells after 48 hrs by SRB assay; format: functional; conditions: SK-MEL-5, 48 h; method in brief: as §2
SK-MEL-28 = assay: Cytotoxicity against human SK-MEL-28 cells after 48 hrs by SRB assay; format: functional; conditions: SK-MEL-28, 48 h; for CC50: read-out: LC50 (the source's name); method in brief: as §2
MDA-MB-435 = assay: Cytotoxicity against human MDA-MB-435 cells after 48 hrs by SRB assay; format: functional; conditions: MDA-MB-435, 48 h; method in brief: as §2
SNB-19 = assay: Cytotoxicity against human SNB19 cells after 48 hrs by SRB assay; format: functional; conditions: SNB-19, 48 h; method in brief: as §1
SF-268 = assay: Cytotoxicity against human SF268 cells after 48 hrs by SRB assay; format: functional; conditions: SF-268, 48 h; method in brief: as §2
HCT-116 = assay: Cytotoxicity against human HCT116 cells after 48 hrs by SRB assay; format: functional; conditions: HCT-116, 48 h; method in brief: as §2
HCC 2998 = assay: Cytotoxicity against human HCC2998 cells after 48 hrs by SRB assay; format: functional; conditions: HCC 2998, 48 h; method in brief: as §2
NCI-H460 = assay: Cytotoxicity against human NCI-H460 cells after 48 hrs by SRB assay; format: functional; conditions: NCI-H460, 48 h; method in brief: as §2
NCI-H322M = assay: Cytotoxicity against human NCI-H322M cells after 48 hrs by SRB assay; format: functional; method in brief: as §2
NCI-H226 = assay: Cytotoxicity against human NCI-H226 cells after 48 hrs by SRB assay; format: functional; conditions: NCI-H226, 48 h; method in brief: as §2
HOP-92 = assay: Cytotoxicity against human HOP92 cells after 48 hrs by SRB assay; format: functional; conditions: HOP-92, 48 h; method in brief: as §2
HOP-62 = assay: Cytotoxicity against human HOP62 cells after 48 hrs by SRB assay; format: functional; conditions: HOP-62, 48 h; method in brief: as §2
[1] = Cytotoxicity against human EKVX cells after 48 hrs by SRB assay; format: functional; method in brief: as §2
RPMI-8226 = assay: Cytotoxicity against human RPMI8226 cells after 48 hrs by SRB assay; format: functional; conditions: RPMI-8226, 48 h; method in brief: as §2
K562 = assay: Cytotoxicity against human K562 cells after 48 hrs by SRB assay; format: functional; conditions: K562, 48 h; method in brief: as §2
[2] = Toxicity in RBC (unknown origin) assessed as hemolysis after 48 hrs at 20 to 80 ug/ml by spectrophotometry; format: cell-based, Erythrocyte; conditions: red blood cells (RBC); read-out: Activity
Method in brief: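 Red blood cells at 5% hematocrit in RPMI 1640 exposed to 20, 40 and 80 µg/mL for 48 h at 37 °C; free hemoglobin read spectrophotometrically at 542 nm.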

Plasmodium falciparum [3] = assay: Antimalarial activity against Plasmodium falciparum NF54 infected in human serum at 20 ug/ml after 48 hrs by fluorometric method; format: functional
Method in brief: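 Asynchronous P. falciparum NF54 at 1.5–2% parasitemia, 5% hematocrit in RPMI with 10% human serum, exposed 48 h at 37 °C under 90% N2/5% CO2/5% O2 at the stated concentration; parasite DNA stained with ethidium bromide after proteinase K lysis; viability % = (Flu treated − medium)/(Flu untreated − medium) ×100; triplicate.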

Plasmodium falciparum [4] = assay: Antimalarial activity against Plasmodium falciparum NF54 infected in human serum after 48 hrs by fluorometric method; format: functional, organism-based
Method in brief: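 Asynchronous P. falciparum NF54 cultures at 1.5–2% parasitemia, 5% hematocrit in RPMI with 10% human serum; equal volumes of parasite suspension and compound dilutions (from 100 µg/mL stock) incubated 48 h, 37 °C, 90% N2/5% CO2/5% O2. DNA extracted with proteinase K lysis, stained with ethidium bromide; fluorescence-based viability vs compound-free control. IC50 by Probit; triplicate.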

SK-MEL-2 = assay: Cytotoxicity against human SK-MEL-2 cells after 48 hrs by SRB assay; format: functional; conditions: SK-MEL-2, 48 h; method in brief: as §2

Structure (SMILES): COc1cccc2c1C(=O)c1c(O)c3c(c(O)c1C2=O)C[C@@](O)(C(=O)CO)C[C@@H]3O[C@H]1C[C@H](N)[C@H](O)[C@H](C)O1 [DOXORUBICIN]
- GI50 (T47D): 0.06 µM
- GI50 (MCF7): 0.03 µM
- CC50 (MCF7): 51.3 µM
- GI50 (SN12C): 0.07 µM
- GI50 (ACHN): 0.08 µM
- CC50 (ACHN): 100 µM
- GI50 (OVCAR-8): 0.1 µM
- GI50 (OVCAR-5): 0.41 µM
- GI50 (OVCAR-3): 0.39 µM
- GI50 (SK-MEL-5): 0.08 µM
- GI50 (SK-MEL-28): 0.21 µM
- CC50 (SK-MEL-28): 15.9 µM
- GI50 (MDA-MB-435): 0.25 µM
- GI50 (SNB-19): 0.04 µM
- GI50 (SF-268): 0.1 µM
- GI50 (HCT-116): 0.08 µM
- GI50 (HCC 2998): 0.26 µM
- GI50 (NCI-H460): 0.02 µM
- GI50 (NCI-H322M): 0.54 µM
- GI50 (NCI-H226): 0.05 µM
- GI50 (HOP-92): 0.1 µM
- GI50 (HOP-62): 0.07 µM
- GI50 [1]: 0.41 µM
- GI50 (RPMI-8226): 0.08 µM
- GI50 (K562): 0.19 µM

Structure (SMILES): O=CN1N=C(c2ccc(Nc3ccnc4cc(Cl)ccc34)cc2)CC1c1ccccc1 (stereo unspecified)
- hemolysis at 48 h [2]: 3.8%
- inhibition at 20 µg/mL (Plasmodium falciparum [3]): 20.2%
- GI50 (T47D): 2.18 µM
- LC50 (concentration giving 50% cell kill relative to time zero) (T47D): > 100 µM
- GI50 (MCF7): 3.42 µM
- CC50 (MCF7): > 100 µM
- GI50 (SN12C): 3.8 µM
- LC50 (50% net cell kill relative to time zero) (SN12C): > 100 µM
- GI50 (ACHN): 4.21 µM
- CC50 (ACHN): > 100 µM
- GI50 (OVCAR-8): 4.53 µM
- LC50 (50% net cell kill) (OVCAR-8): > 100 µM
- GI50 (OVCAR-5): 19.8 µM
- LC50 (OVCAR-5): > 100 µM
- GI50 (OVCAR-3): 2.78 µM
- LC50 (OVCAR-3): 43.2 µM
- GI50 (SK-MEL-5): 1.38 µM
- LC50 (concentration killing 50% of cells present at time zero) (SK-MEL-5): 11.2 µM
- GI50 (SK-MEL-28): 8.35 µM
- CC50 (SK-MEL-28): > 100 µM
- GI50 (MDA-MB-435): 1.59 µM
- LC50 (MDA-MB-435): > 100 µM
- GI50 (SNB-19): 5.13 µM
- LC50 (SNB-19): > 100 µM
- GI50 (SF-268): 3.96 µM
- LC50 (SF-268): > 100 µM
- GI50 (HCT-116): 3.58 µM
- LC50 (HCT-116): > 100 µM
- GI50 (HCC 2998): 3.5 µM
- LC50 (HCC 2998): > 100 µM
- GI50 (NCI-H460): 3.96 µM
- LC50 (NCI-H460): > 100 µM
- GI50 (NCI-H226): 5.22 µM
- LC50 (50% lethal concentration) (NCI-H226): > 100 µM
- GI50 (HOP-92): 4.28 µM
- LC50 (concentration killing 50% of cells) (HOP-92): > 100 µM
- GI50 (HOP-62): 5.26 µM
- LC50 (50% lethal concentration) (HOP-62): > 100 µM
- GI50 [1]: 4.94 µM
- LC50 [1]: > 100 µM
- GI50 (RPMI-8226): 2.55 µM
- LC50 (concentration killing 50% of cells) (RPMI-8226): > 100 µM

Structure (SMILES): CC(=O)N1N=C(c2ccc(Nc3ccnc4cc(Cl)ccc34)cc2)CC1c1ccc(Cl)cc1 (stereo unspecified)
- hemolysis at 48 h [2]: 3.4%
- IC50 (Plasmodium falciparum [4]): 54.6 µg/mL (≈ 115 µM)
- inhibition at 20 µg/mL (Plasmodium falciparum [3]): 32.9%
- GI50 (T47D): 1.57 µM
- LC50 (concentration giving 50% cell kill relative to time zero) (T47D): > 100 µM
- GI50 (MCF7): 4.04 µM
- CC50 (MCF7): > 100 µM
- GI50 (SN12C): 30.7 µM
- LC50 (50% net cell kill relative to time zero) (SN12C): > 100 µM
- GI50 (ACHN): 3.96 µM
- CC50 (ACHN): > 100 µM
- GI50 (OVCAR-8): > 100 µM
- LC50 (50% net cell kill) (OVCAR-8): > 100 µM
- GI50 (OVCAR-5): > 100 µM
- LC50 (OVCAR-5): > 100 µM
- GI50 (OVCAR-3): 7.19 µM
- LC50 (OVCAR-3): > 100 µM
- GI50 (SK-MEL-5): 2.2 µM
- LC50 (concentration killing 50% of cells present at time zero) (SK-MEL-5): > 100 µM
- GI50 (SK-MEL-28): 4.88 µM
- CC50 (SK-MEL-28): > 100 µM
- GI50 (SK-MEL-2): > 100 µM
- LC50 (SK-MEL-2): > 100 µM
- GI50 (MDA-MB-435): 0.57 µM
- LC50 (MDA-MB-435): > 100 µM
- GI50 (SNB-19): > 100 µM
- LC50 (SNB-19): > 100 µM
- GI50 (SF-268): 9.1 µM
- LC50 (SF-268): > 100 µM
- GI50 (HCT-116): 38.8 µM
- LC50 (HCT-116): > 100 µM
- GI50 (HCC 2998): > 100 µM
- LC50 (HCC 2998): > 100 µM
- GI50 (NCI-H460): > 100 µM
- LC50 (NCI-H460): > 100 µM
- GI50 (NCI-H322M): > 100 µM
- LC50 (50% lethal concentration) (NCI-H322M): > 100 µM
- GI50 (NCI-H226): > 100 µM
- LC50 (50% lethal concentration) (NCI-H226): > 100 µM
- GI50 (HOP-92): > 100 µM
- LC50 (concentration killing 50% of cells) (HOP-92): > 100 µM
- GI50 (HOP-62): > 100 µM
- LC50 (50% lethal concentration) (HOP-62): > 100 µM
- LC50 [1]: > 100 µM
